ChEMBL document CHEMBL5705901, “Exploiting selective BCL-2 family inhibitors to dissect cell survival dependencies and define improved strategies for cancer therapy” (Sci Transl Med, 2015)
Active and inactive are the calls of the source. The rule behind the calls is not given here.

Key:
A549 [1] = assay: Antitumor activity against 3 times passaged human A549 cells xenografted in po dosed SCID mouse assessed as maximum tumor growth inhibition relative to control; assay type: functional
NCI-H747 [2] = assay: Synergistic antitumor activity against human NCI-H747 cells xenografted in po dosed SCID-bg mouse assessed as tumor growth delay in presence of docetaxel relative to control; assay type: functional
How it was run: (§1)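 Xenografts dosed with oral inhibitor plus intravenous docetaxel. TGImax = 100(1 − Tv/Cv), from mean treated and control tumor volumes; TGD = 100(T/C − 1), from median times to reach 1 cm3. Group size 5 mice (NCI-H747, A549-FP3, EBC-1, OVCAR-5), 8 (NCI-H358), 10 (NCI-H1650).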

NCI-H747 [3] = assay: Synergistic antitumor activity against human NCI-H747 cells xenografted in po dosed SCID-bg mouse assessed as maximum tumor growth inhibition in presence of docetaxel relative to control; assay type: functional; how it was run: as §1
[4] = Toxicity in po dosed SCID-bg mouse assessed as body weight loss in presence of docetaxel relative to control; assay type: organism-based; conditions: in vivo
A549 [5] = assay: Synergistic antitumor activity against 3 times passaged human A549 cells xenografted in po dosed SCID mouse assessed as tumor growth delay in presence of docetaxel relative to control; assay type: functional; how it was run: as §1
OVCAR-5 [6] = assay: Synergistic antitumor activity against human OVCAR-5 cells xenografted in po dosed SCID mouse assessed as maximum tumor growth inhibition in presence of docetaxel relative to control; assay type: functional; how it was run: as §1
EBC-1 = assay: Synergistic antitumor activity against human EBC-1 cells xenografted in po dosed SCID-bg mouse assessed as maximum tumor growth inhibition in presence of docetaxel relative to control; assay type: functional; how it was run: as §1
NCI-H1650 = assay: Antitumor activity against human NCI-H1650 cells xenografted in SCID-bg mouse assessed as tumor growth delay at 25 mg/kg, po administered daily for 14 days relative to control; assay type: functional; conditions: time 14 day
How it was run: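 NCI-H1650 NSCLC xenografts, ten mice per group. Arms: vehicle; docetaxel iv once at 7.5 mg/kg; oral agent daily for 14 days at 25 mg/kg; and the two combined. TGImax = 100(1 − Tv/Cv) from mean volumes. TGD = 100(T/C − 1) from median times to reach 1 cm3.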

[7] = Toxicity in Sprague-Dawley rat assessed as inhibition of granulopoiesis by measuring reduction in neutrophil count at 7 mg/kg, po administered daily for 5 days measured on day 6 by microscopic analysis relative to control; assay type: organism-based; conditions: in vivo, 144 h, time 6 day
How it was run: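 Male Sprague-Dawley rats, n = 10 per group: docetaxel 5 mg/kg i.v. once, or oral inhibitor daily for 5 days (30, 50 or 7 mg/kg depending on agent), alone or combined with docetaxel, against vehicles. Total neutrophil and platelet counts in blood collected on day 6; Tukey-Kramer test versus vehicle.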

MOLT-4 = assay: Antitumor activity against human MOLT-4 cells xenografted in SCID-bg mouse assessed as tumor regression at 25 mg/kg, po administered twice a day for 14 days; assay type: functional, organism-based; conditions: time 14.0 day
How it was run: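 Mice bearing Molt-4 T-ALL xenografts, dosed alongside a vehicle control group. Each point on the growth curve is the mean volume of 10 tumours, with SD.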

[8] = Toxicity in po dosed SCID mouse assessed as tolerance; assay type: organism-based; conditions: in vivo
NCI-H196 = assay: Synergistic antiproliferative activity against 5 times passaged human NCI-H1963 cells xenografted in mouse assessed as reduction in tumor volume at 25 mg/kg, po co-administered with venetoclax twice a day for 14 days; assay type: functional, organism-based; conditions: time 14.0 day
NCI-H747 [9] = assay: Antitumor activity against human NCI-H747 cells xenografted in po dosed SCID-bg mouse assessed as tumor growth delay relative to control; assay type: functional
How it was run: (§2)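 Tumor volume-based endpoints. TGD = 100(T/C − 1), where T and C are the median times for the treated and control groups to reach 1 cm3. Groups were five mice for NCI-H747 and OVCAR-5 and eight for NCI-H358. Docetaxel was given intravenously and the test agent orally.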

OVCAR-5 [10] = assay: Antitumor activity against human OVCAR-5 xenografted in po dosed SCID mouse assessed as tumor growth delay relative to control; assay type: functional; how it was run: as §2
MDA-MB-231 = assay: Antitumor activity against LC3 positive human MDA-MB-231 cells xenografted in SCID mouse assessed as maximum tumor growth inhibition at 25 mg/kg, po administered daily for 14 days relative to control; assay type: functional; conditions: MDA-MB-231, 336 h, time 14 day, read-out: TGI
How it was run: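 MDA-MB-231 LC3 metastatic breast cancer xenograft, 10 mice per group, with a vehicle control. Dosing: oral agent 25 mg/kg daily for 14 days; docetaxel 7.5 mg/kg iv once; combination gives both regimens. Mean tumor volumes tracked. TGImax = 100(1 − Tv/Cv) from mean treated vs control volumes. TGD = 100(T/C − 1) from median times to reach 1 cm3.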

[11] = Toxicity in po dosed SCID mouse assessed as tolerance in presence of docetaxel; assay type: organism-based; conditions: in vivo
[12] = Toxicity in po dosed SCID-bg mouse assessed as body weight loss relative to control; assay type: organism-based; conditions: in vivo
[13] = Toxicity in po dosed SCID-bg mouse assessed as tolerance in presence of docetaxel; assay type: organism-based; conditions: in vivo
ZR-75-1 [14] = assay: Synergistic antiproliferative activity against human ZR-75-1 cells assessed as reduction in cell viability by measuring bliss sum score incubated for 72 hrs in presence of docetaxel by CellTiter-Glo cell vaibility assay; assay type: functional
[15] = Antagonistic antiproliferative activity against […] (unknown origin) cells assessed as reduction in cell viability by measuring bliss sum score incubated for 72 hrs in presence of docetaxel by CellTiter-Glo cell vaibility assay; assay type: functional
MEF = assay: Cytotoxicity against Mcl-1 knockout MEF cells assessed as reduction in cell viability incubated for 48 hrs by CellTiter-Glo cell vaibility assay; assay type: toxicity, cell-based; conditions: mouse
HCC1806 = assay: Induction of apoptosis in human HCC1806 cells assessed as accumulation of cells with sub-G0-G1 DNA content at 1 uM incubated for 48 hrs in presence of docetaxel by flow cytometric analysis; assay type: functional, cell-based
ZR-75-1 [16] = assay: Induction of apoptosis in human ZR-75-1 cells assessed as poly(ADP-ribose) polymerase cleavage incubated for 48 hrs in presence of docetaxel by immunoblot analysis; assay type: functional, cell-based
MDA-MB-453 = assay: Induction of apoptosis in human MDA-MB-453 cells assessed as accumulation of cells with sub-G0-G1 DNA content at 1 uM incubated for 48 hrs in presence of docetaxel by flow cytometric analysis; assay type: functional, cell-based
MDA-MB-468 = assay: Induction of apoptosis in human MDA-MB-468 cells assessed as poly(ADP-ribose) polymerase cleavage incubated for 48 hrs in presence of docetaxel by immunoblot analysis; assay type: functional, cell-based
UAC812 = assay: Induction of apoptosis in UAC812 (unknown origin) cells assessed as accumulation of cells with sub-G0-G1 DNA content at 1 uM incubated for 48 hrs in presence of docetaxel by flow cytometric analysis; assay type: functional, cell-based
BT-474 = assay: Induction of apoptosis in human BT-474 cells assessed as accumulation of cells with sub-G0-G1 DNA content at 1 uM incubated for 48 hrs in presence of docetaxel by flow cytometric analysis; assay type: functional, cell-based

Cc1c(-c2ccc(N3CCc4cccc(C(=O)Nc5nc6ccccc6s5)c4C3)nc2C(=O)O)cnn1CC12CC3CC(CC(C3)C1)C2
TGI (A549 [1]): 67% | Activity (NCI-H747 [2]): 167% | TGI (NCI-H747 [3]): 84% | Activity [4]: < 9% | Activity (A549 [5]): 131% | TGI (OVCAR-5 [6]): 57% | TGI (EBC-1): 88% | Activity (NCI-H1650): 33% | Activity [7]: Non-Toxic | Activity (MOLT-4): Active | Activity [8]: Non-Toxic | Activity (NCI-H196): Active | Activity (NCI-H747 [9]): 33% | Activity (OVCAR-5 [10]): 54% | inhibition in vivo at 25 mg/kg (MDA-MB-231): 55% | Activity [11]: Non-Toxic | Activity [12]: < 9% | Activity [13]: Non-Toxic

CN(C)CC#Cc1ccc(OCCCc2sc(N3CCc4cccc(C(=O)Nc5nc6ccccc6s5)c4C3)nc2C(=O)O)c(F)c1 [A-1155463]
Activity_index (ZR-75-1 [14]): 103 | Activity_index [15]: -269 | Activity (MEF): Toxic

CC1(C)CCC(c2ccc(Cl)cc2)=C(CN2CCN(c3ccc(C(=O)NS(=O)(=O)c4ccc(N[C@H](CCN5CCOCC5)CSc5ccccc5)c(S(=O)(=O)C(F)(F)F)c4)cc3)CC2)C1 [NAVITOCLAX]
Activity (HCC1806): Active | Activity (ZR-75-1 [16]): Active | Activity (MDA-MB-453): Active | Activity (MDA-MB-468): Active | Activity (UAC812): Active | Activity (BT-474): Active
